# pIC50, pKd: −log10 of the molar value. Calls of active or inactive are those of the source. The calls are words filed in the database; no cut-off is given here.
# What was measured:
# [1] = target: T1, Retinoic acid receptor RXR-alpha (Homo sapiens) (UniProt P19793); test: Antagonist activity at RXRalpha (unknown origin) expressed in HEK293T cells assessed as inhibition of receptor transactivation at 10 uM after 12 hrs in presence of 9-cis-RA by luciferase reporter gene assay relative to control; assay type: cell-based; conditions: HEK-293T
# T1 sequence (whole entry): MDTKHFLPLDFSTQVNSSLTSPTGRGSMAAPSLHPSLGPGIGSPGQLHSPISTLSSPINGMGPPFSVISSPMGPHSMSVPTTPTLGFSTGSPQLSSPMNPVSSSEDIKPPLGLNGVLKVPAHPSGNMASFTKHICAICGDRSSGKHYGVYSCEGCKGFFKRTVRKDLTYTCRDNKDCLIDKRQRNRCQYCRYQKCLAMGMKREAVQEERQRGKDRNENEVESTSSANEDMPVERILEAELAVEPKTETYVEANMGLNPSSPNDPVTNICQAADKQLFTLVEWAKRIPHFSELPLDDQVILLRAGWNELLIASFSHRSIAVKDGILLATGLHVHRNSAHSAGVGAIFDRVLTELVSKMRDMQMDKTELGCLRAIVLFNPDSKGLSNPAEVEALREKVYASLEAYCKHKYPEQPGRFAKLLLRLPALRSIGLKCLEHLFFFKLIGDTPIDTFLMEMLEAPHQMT
# In short: (§1)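 HEK-293T cells cotransfected with pG5-Luc reporter and an RXRα expression vector. Cells were treated with 9-cis-RA (10^-7 M) plus test compound for 12 h, and luciferase activity was read. The assay was run either as a single-concentration screen scored as % inhibition or at the indicated concentrations for dose-response.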
# [2] = target: T1, Retinoic acid receptor RXR-alpha (Homo sapiens); test: Binding affinity to RXRalpha-LBD (unknown origin) at 0.01 to 5 uM measured up to 260 sec by surface plasma resonance method
# [3] = target: T1, Retinoic acid receptor RXR-alpha (Homo sapiens); test: Antagonist activity at RXRalpha (unknown origin) expressed in HEK293T cells assessed as inhibition of receptor transactivation at 10 to 30 uM after 12 hrs in presence of 9-cis-RA by luciferase reporter gene assay; assay type: cell-based; conditions: HEK-293T; in short: as §1
# [4] = target: T2, Retinoic acid receptor RXR-alpha (Homo sapiens, UniProt P19793)
# T2 sequence (P19793 whole entry): T1 sequence (whole entry)
# [5] = target: T2, Retinoic acid receptor RXR-alpha; test: Binding affinity to RXRalpha-LBD (unknown origin) measured up to 300 sec by surface plasma resonance method
# In short: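 Surface plasmon resonance with the RXRα ligand-binding domain as the binding partner; affinity expressed as a dissociation constant (Kd).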
# [6] = target: T1, Retinoic acid receptor RXR-alpha (Homo sapiens); conditions: HepG2, 20 ug/ml
# [7] = Binding affinity to RXRalpha-LBD E453A mutant (unknown origin) measured up to 300 sec by surface plasma resonance method; parameters: species or system Homo sapiens
# [8] = target: T1, Retinoic acid receptor RXR-alpha (Homo sapiens); test: Binding affinity to RXRalpha-LBD (unknown origin) at 10 uM measured up to 201 sec in presence of 9-cis-RA by surface plasma resonance method
# [9] = species: Homo sapiens; test: Ratio of Kd for RXRalpha-LBD E453A mutant (unknown origin) to Kd for RXRalpha-LBD (unknown origin)
inhibition [1] [%],SMILES,also measured
57.3,COc1ccc(/C=N/NC(=O)CSc2nc3ccccc3o2)c(O)c1,–
16.2,O=C(CSc1nc2ccccc2o1)N/N=C/c1cccc(O)c1,–
33.2,O=C(CSc1nc2ccccc2o1)N/N=C/c1ccc(F)cc1O,–
47.9,Cc1cccc(/C=N/NC(=O)CSc2nc3ccccc3o2)c1,–

# More lines, now with the values behind:
SMILES,inhibition [1] [%],also measured
O=C(CSc1nc2ccccc2o1)N/N=C/c1ccc(O)cc1O,25.2,–
COc1ccc2c(C)cc(=O)oc2c1/C=N/NC(=O)CSc1nc2ccccc2s1 (mixture of isomers),–,Activity [2]: inactive; inhibition [3]: inactive
O=C(CSc1nc2ccccc2o1)N/N=C/c1ccc(OCc2ccccc2)cc1,3.7,–
O=C(CSc1nc2ccccc2o1)N/N=C/c1cccc(F)c1,13.8,–
O=C(CSc1nc2ccccc2o1)N/N=C/c1cccc(O)c1O,39.6,–
O=C(CSc1nc2ccccc2o1)N/N=C/c1ccc(OCc2ccccc2)cc1O,43.9,–
CCN(CC)c1ccc(/C=N/NC(=O)CSc2nc3ccccc3o2)c(O)c1 (mixture of isomers),74.1,pIC50 [4]: 5.55; pKd [5]: 6.04; inhibition [6]: Active
Cc1cc(=O)oc2c(/C=N/NC(=O)CSc3nc4ccccc4s3)c(O)ccc12,–,pKd [7]: 5.44; Activity [8]: Active; Ratio [9]: 10
CCN(CC)c1ccc(/C=N/NC(=O)CSc2nc3ccccc3o2)cc1,19.3,–
CCN(CC)c1ccc(/C=N/NC(=O)CSc2nc3ccccc3o2)c(OC)c1,17.9,–
O=C(CSc1nc2ccccc2o1)N/N=C/c1ccc(O)c(O)c1O,24.3,–
O=C(CSc1nc2ccccc2o1)N/N=C/c1ccc([N+](=O)[O-])cc1,12.7,–
O=C(CSc1nc2ccccc2o1)N/N=C/c1ccccc1F,13,–
